A short description of test [1]: Her2 expression decrease, cell viability multiplex – SKBR3 breast tumor cells, AlphaScreen, ATP viability, primary screen (AID 461;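 active = Her2 level under about 52% in both replicate screens, with viability over 70% of control, limit read from the data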;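 for Her2 level: lower value means less Her2 protein in the cells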;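 for viability: percent of carrier control wells set as 100% viability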). To be noted: SKBR3 Her2 protein level, 18-24 h, measured here: SKBR3 viability, ATP luminescence, at 10 µM.
In test [2] the target is Receptor tyrosine-protein kinase erbB-2 (Homo sapiens) (UniProt P04626). Described as above. The following applies: 18-24 h, at 10 µM, stronger effect = lower value.
The nature of test [3]: reduced viability of SK-BR-3 breast cancer cells – cell-based, 24 h, human, pilot screen (AID 572;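 active = viability at or below 10% of carrier control in both of two separate runs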;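 note: compound exposure lasted between 18 and 24 h rather than exactly 24 h; 100% = carrier-treated control wells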). To be noted: SK-BR-3 viability, CellTiter-Glo luminescence, at 10 µM, stronger effect = lower value.
The nature of test [4]: HUVEC growth inhibition – cell-based, human, primary screen (AID 575;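 active = viability at or below 30% in both replicate assays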;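 note: 100% = median of untreated cell wells with 0.1% DMSO on each plate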). To be noted: HUVEC proliferation, CellTiter-Glo luminescence, 72 h; at 10 µM; stronger effect = lower value. In a few lines:
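Assay system: Primary human umbilical vein endothelial cells | Quantity: 1250 cells per well | Medium: Supplemented EBM, 2% fetal bovine serum | Detection: CellTiter-Glo luminescence measuring cellular ATP | Read-out: % viability vs DMSO wells | Plate: Collagen-coated 384-well format | Times: 72 h exposure, 37 °C, 5% CO2, 30 min RT equilibration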

The nature of test [5]: H69AR cell proliferation blockers – human, duplicate replicates, primary screen (AID 580).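 Note: 100% = mean luminescence of untreated wells and 0% = no signal.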 To be noted: H69AR lung tumor cells viability, ATP luminescence, 72 h; at 10 µM; stronger effect = lower value.
Test [6] in a line: MRP1 drug-resistance reversers in H69AR cells – cell-based, doxorubicin co-treatment, pilot screen (AID 601;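 active = viability loss from added drug above about 55%, and viability with drug at most 40%, in both replicates, limit read from the data, passing the limit was not always enough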). To be noted: CellTiter-Glo, 72 h, at 10 µM; for differential viability (reversal): stronger effect = higher value.
A short description of test [7]: yeast transport mutant growth inhibition pilot in 384-well plates, post-Golgi transport modulator project (AID 636; in the data active = inhibition above about 31%). The following applies: absorbance 615 nm, about 18 h, stronger effect = higher value.
The nature of test [8]: growth suppression of yeast trafficking mutant, preliminary HTS, modulators of trafficking downstream of Golgi apparatus project, 1536-format plate, OD 615 nm (AID 637; in the data active = inhibition above about 30%). The following applies: yeast transport mutant growth, absorbance 615 nm, 18 h; stronger effect = higher value.
The mark [9] stands for this setting: H69AR cells + 2 uM doxorubicin, measured here: viability with 2 uM doxorubicin, stronger effect = lower value.
Setting [10] is: H69AR cells, compound alone cytotoxicity.

We go through 16 compounds from PubChem BioAssay.

The source made the active and inactive calls.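 Rule for the calls, unless noted: active = viability at or under a set limit in both replicates, limit being median viability minus 3 SD (cut at about 48% in these data, passing the limit was not always enough); inconclusive = at or under the limit in just one replicate; inactive = at or above the limit in both replicates.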

Sequence of Receptor tyrosine-protein kinase erbB-2 (Homo sapiens) (P04626 whole entry, looked up): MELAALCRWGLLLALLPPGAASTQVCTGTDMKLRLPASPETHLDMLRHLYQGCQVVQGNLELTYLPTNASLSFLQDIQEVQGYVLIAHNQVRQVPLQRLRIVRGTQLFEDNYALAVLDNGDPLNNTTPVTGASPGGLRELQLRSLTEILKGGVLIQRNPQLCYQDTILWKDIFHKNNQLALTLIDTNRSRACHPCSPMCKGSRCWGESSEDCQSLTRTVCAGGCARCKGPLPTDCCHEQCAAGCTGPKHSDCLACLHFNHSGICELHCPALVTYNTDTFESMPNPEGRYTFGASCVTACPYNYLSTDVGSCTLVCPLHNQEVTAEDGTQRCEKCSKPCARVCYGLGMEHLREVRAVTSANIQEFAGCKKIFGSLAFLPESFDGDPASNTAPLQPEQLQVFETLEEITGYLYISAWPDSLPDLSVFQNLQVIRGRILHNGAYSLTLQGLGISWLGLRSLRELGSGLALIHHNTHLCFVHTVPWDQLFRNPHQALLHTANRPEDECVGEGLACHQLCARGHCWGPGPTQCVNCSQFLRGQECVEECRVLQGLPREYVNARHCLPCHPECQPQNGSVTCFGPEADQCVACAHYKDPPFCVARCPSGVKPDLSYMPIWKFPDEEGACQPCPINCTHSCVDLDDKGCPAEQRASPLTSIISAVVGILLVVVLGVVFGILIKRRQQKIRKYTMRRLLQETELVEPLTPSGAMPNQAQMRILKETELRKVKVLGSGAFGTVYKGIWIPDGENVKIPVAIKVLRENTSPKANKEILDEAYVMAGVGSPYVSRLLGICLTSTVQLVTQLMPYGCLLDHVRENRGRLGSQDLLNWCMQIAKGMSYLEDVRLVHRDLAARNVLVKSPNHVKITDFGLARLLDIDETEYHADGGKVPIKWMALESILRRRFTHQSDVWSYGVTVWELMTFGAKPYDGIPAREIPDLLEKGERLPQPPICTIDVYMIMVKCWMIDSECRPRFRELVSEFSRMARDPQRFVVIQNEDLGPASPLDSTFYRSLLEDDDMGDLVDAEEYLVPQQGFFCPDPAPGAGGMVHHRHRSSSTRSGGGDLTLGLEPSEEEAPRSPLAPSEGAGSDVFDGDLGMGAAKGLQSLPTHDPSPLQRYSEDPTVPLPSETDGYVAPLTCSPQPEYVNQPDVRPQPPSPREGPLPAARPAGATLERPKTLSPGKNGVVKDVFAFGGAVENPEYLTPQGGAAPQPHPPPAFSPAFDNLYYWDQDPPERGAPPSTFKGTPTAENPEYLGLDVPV

For the compound `COc1ccc2ccccc2c1CN1CCN(C)CC1`, the viability in test [1] was 97%; in test [3] it was 97% (inactive); in test [4] it was 75.1% (inactive); in test [5], 104% (inactive); in test [6] (setting [9]) it was 96.6%; in test [6] (setting [10]) it was 104%. Also, the Her2 level in test [2] is 94.5% (inactive). Also, the differential viability (reversal) in test [6] (H69AR cells + 2 uM doxorubicin) was 7.19% (inactive). Further, the inhibition in test [7] was 1.43% (inactive); in test [8], -0.66% (inactive).

Turning to `CCc1nnc(NC(=O)C2CCCN2S(=O)(=O)c2ccc(C)cc2)s1` (stereo not given), the viability is 91.5% in test [1]; 91.5% (inactive) in test [3]; 117% (inactive) in test [4]; 117% (inactive) in test [5]; 112% in test [6] (setting [9]); 117% in test [6] (setting [10]). For the same compound, the Her2 level in test [2] was 89.5% (inactive). Besides, the differential viability (reversal) in test [6] (H69AR cells + 2 uM doxorubicin) was 5.4% (inactive). Besides, the inhibition was -6.35% (inactive) in test [7] and 6.07% (inactive) in test [8].

As to `O=S(=O)(Nc1ccc(Cc2ccncc2)cc1)N1CCCC1`, the viability is 88% in test [1]; 88% (inactive) in test [3]; 104% (inactive) in test [4]; 92.4% (inactive) in test [5]; 98.6% in test [6] (setting [9]); 92.4% in test [6] (setting [10]). Moreover, the Her2 level in test [2] was 94% (inactive). Also, the differential viability (reversal) in test [6] (H69AR cells + 2 uM doxorubicin) is -6.24% (inactive). For the same compound, the inhibition in test [7] was -3.92% (inactive); in test [8] it was -1.97% (inactive).

For `COc1cc(Cn2c(C(=O)O)cc3sccc32)cc(OC)c1OC`, the viability in test [1] was 107%; in test [3], 107% (inactive); in test [4] it was 98.4% (inactive); in test [5] it was 94.1% (inactive); in test [6] (setting [9]), 91.7%; in test [6] (setting [10]), 94.1%. The Her2 level in test [2] is 102% (inactive). Moreover, in test [6] (H69AR cells + 2 uM doxorubicin), the differential viability (reversal) was 2.41% (inactive). In addition, the inhibition is -1.97% (inactive) in test [7] and 6.56% (inactive) in test [8].

Consider `Cc1sc2ncn3ncnc3c2c1C`, for which the viability was 91% in test [1]; 91% (inactive) in test [3]; 50.7% (inactive) in test [4]; 90.5% (inactive) in test [5]; 99.2% in test [6] (setting [9]); 90.5% in test [6] (setting [10]). Further, the Her2 level in test [2] is 96.5% (inactive). Further, the differential viability (reversal) in test [6] (H69AR cells + 2 uM doxorubicin) was -8.71% (inactive). In addition, the inhibition in test [7] is 6.13% (inactive); in test [8], 4.26% (inactive).

In the case of `CCOC(=O)c1c(-c2ccc(C)o2)csc1NC(=O)COC(=O)c1cccs1`, the viability in test [1] was 93%; in test [3] it was 93% (inactive); in test [4], 69.3% (inactive); in test [5], 84.4% (inactive); in test [6] (setting [9]), 79.2%; in test [6] (setting [10]) it was 84.4%. For the same compound, in test [2], the Her2 level was 87.5% (inactive). Also, the differential viability (reversal) in test [6] (H69AR cells + 2 uM doxorubicin) is 5.23% (inactive). The inhibition in test [7] was 1.3% (inactive); in test [8] it was -3.77% (inactive).

For `Cn1c(COc2ccc(Cl)cc2)nnc1SCC(=O)NC1CCCCC1`, the viability is 77% in test [1]; 77% (inactive) in test [3]; 89.5% (inactive) in test [4]; 103% (inactive) in test [5]; 94% in test [6] (setting [9]); 103% in test [6] (setting [10]). Further, the Her2 level in test [2] was 108% (inactive). For the same compound, in test [6] (H69AR cells + 2 uM doxorubicin), the differential viability (reversal) is 9.25% (inactive). The inhibition was 2.13% (inactive) in test [7] and 20.8% (inactive) in test [8].

With `c1c2c(cc3sc(N4CCCCC4)nc13)OCCO2`, the viability in test [1] is 98%; in test [3], 98% (inactive); in test [4], 87% (inactive); in test [5], 75.4% (inactive); in test [6] (setting [9]), 73.3%; in test [6] (setting [10]) it was 75.4%. The Her2 level in test [2] is 91.5% (inactive). Also, in test [6] (H69AR cells + 2 uM doxorubicin), the differential viability (reversal) was 2.07% (inactive). Moreover, the figures for the inhibition in test [7] and in test [8] were -4.93% (inactive) and 7.26% (inactive), respectively.

Turning to `CC(C)CCNC(=O)C1CCN(C(=O)N(C)C)CC1`, the viability was 104% in test [1]; 104% (inactive) in test [3]; 108% (inactive) in test [4]; 98.8% (inactive) in test [5]; 93.8% in test [6] (setting [9]); 98.8% in test [6] (setting [10]). Moreover, the Her2 level in test [2] is 125% (inactive). In test [6] (H69AR cells + 2 uM doxorubicin), the differential viability (reversal) is 5% (inactive). Moreover, the inhibition in test [7] was -1.41% (inactive); in test [8] it was -1.33% (inactive).

With `CC(c1nnc(SCC(=O)Nc2sccc2C#N)n1-c1ccc(Cl)cc1)N(C)C` (stereo not given), the viability in test [1] was 103%; in test [3] it was 103% (inactive); in test [4], 91.8% (inactive); in test [5], 75.4% (inactive); in test [6] (setting [9]), 81.2%; in test [6] (setting [10]), 75.4%. Further, in test [2], the Her2 level is 74% (inactive). Further, in test [6] (H69AR cells + 2 uM doxorubicin), the differential viability (reversal) is -5.88% (inactive). Moreover, the inhibition in test [7] is -3.68% (inactive); in test [8], 0.79% (inactive).

Consider `CC(=O)Nc1ccc(OC(=O)c2cccs2)cc1`, for which the viability is 101% in test [1]; 101% (inactive) in test [3]; 103% (inactive) in test [4]; 87% (inactive) in test [5]; 101% in test [6] (setting [9]); 87% in test [6] (setting [10]). Moreover, in test [2], the Her2 level was 97% (inactive). For the same compound, the differential viability (reversal) in test [6] (H69AR cells + 2 uM doxorubicin) was -13.6% (inactive). In addition, the inhibition is -1.17% (inactive) in test [7] and -4.59% (inactive) in test [8].

Take `CC(C)c1ccc(S(=O)(=O)N2CCN(C(=O)c3cccc(F)c3)CC2)cc1`: the viability in test [1] was 106%; in test [3], 106% (inactive); in test [4], 92% (inactive); in test [5], 88.3% (inactive); in test [6] (setting [9]) it was 96.9%; in test [6] (setting [10]), 88.3%. In addition, the Her2 level in test [2] is 104% (inactive). Besides, the differential viability (reversal) in test [6] (H69AR cells + 2 uM doxorubicin) is -8.65% (inactive). The figures for the inhibition in test [7] and in test [8] were -5.73% (inactive) and 3.28% (inactive), respectively.

In the case of `CCn1c(=O)cc(OCC(=O)NCCCN2CC(C)CC(C)C2)c2ccccc21` (stereo not given), the viability in test [1] is 101%; in test [3], 101% (inactive); in test [4] it was 81.3% (inactive); in test [5], 74.7% (inactive); in test [6] (setting [9]), 75.5%; in test [6] (setting [10]), 74.7%. Moreover, the Her2 level in test [2] is 81% (inactive). Besides, in test [6] (H69AR cells + 2 uM doxorubicin), the differential viability (reversal) is -0.8% (inactive). In addition, the inhibition in test [7] was -7.24% (inactive); in test [8] it was -2.55% (inactive).

For `Nc1sccc1C(=O)c1ccc(Cl)cc1`, the viability in test [1] is 100%; in test [3] it was 100% (inactive); in test [4], 82.9% (inactive); in test [5], 90.2% (inactive); in test [6] (setting [9]), 85.3%; in test [6] (setting [10]), 90.2%. Moreover, in test [2], the Her2 level was 85% (inactive). The differential viability (reversal) in test [6] (H69AR cells + 2 uM doxorubicin) is 4.88% (inactive). Moreover, the inhibition in test [7] was 0% (inactive); in test [8] it was -4.17% (inactive).

Consider `COc1ccc(-n2c(SCC#N)nc3ccccc3c2=O)cc1`, for which the viability in test [1] was 77%; in test [3], 77% (inactive); in test [4], 93.5% (inactive); in test [5], 96.4% (inactive); in test [6] (setting [9]), 109%; in test [6] (setting [10]), 96.4%. The Her2 level in test [2] is 106% (inactive). The differential viability (reversal) in test [6] (H69AR cells + 2 uM doxorubicin) is -12.8% (inactive). The results for the inhibition in test [7] and in test [8] were 5.06% (inactive) and 3.28% (inactive), respectively.

Turning to `CN(C)CCCN1C(=O)c2oc3ccccc3c(=O)c2C1c1cccs1` (stereo not given), the viability in test [1] was 110%; in test [3], 110% (inactive); in test [4], 99% (inactive); in test [5] it was 86.1% (inactive); in test [6] (setting [9]), 80.8%; in test [6] (setting [10]) it was 86.1%. For the same compound, the Her2 level in test [2] is 93.5% (inactive). Also, the differential viability (reversal) in test [6] (H69AR cells + 2 uM doxorubicin) is 5.31% (inactive). Also, the results for the inhibition in test [7] and in test [8] were -1.95% (inactive) and 1.67% (inactive), respectively.
